Screening data (PubChem BioAssay)
RGS4 pot: RGS4 potentiation or activation; B-score at 10 µM; 0.92% of 310,000 active; HEK293 M3R/inducible RGS4, carbachol calcium flux Fluo4; hits give low values; AID 463111;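 active = B-score of the integrated calcium signal more than 4 SD below the library mean, with starting fluorescence not abnormally high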;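 note: negative B-score means reduced calcium response which marks RGS4 activation or potentiation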
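Reagent: ECmax carbachol challenge; Test system: M3R-expressing HEK293 line, RGS4 induced by doxycycline; Schedule: overnight RGS4 induction, 30 min dye load 37 °C, 20 min compound RT; Detection: calcium dye Fluo4 fluorescence; Read-out: Agonist-evoked peak-minus-minimum fluorescence over baseline, integrated ratio, B score.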
MrgX1 antagonist: blocks BAM8-22 activation of human MrgX1 receptor. Q96LB2. MRGX1-HEK293 calcium flux, Fluo-4, BAM8-22 antagonism; hits give low values. B-score at 10 µM. 1.3% of 310,000 active;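 active = calcium-response B-score plate-corrected more than 3 library SD below zero, starting fluorescence within 5 deviations, no agonist response on first addition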;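 note: peak minus trough fluorescence over baseline after final BAM8-22 challenge near maximal dose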
MrgX1 allo act: human MrgX1 positive allosteric modulation, primary screen. Q96LB2. MrgX1-HEK293, Fluo-4 calcium flux, FDSS; hits give high values. B-score at 10 µM. 0.63% of 310,000 active;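 active = plate-corrected calcium response at least 3 library SD above typical, normal starting fluorescence, not activating the receptor alone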;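 note: compound read alongside a low EC10 to EC30 dose of BAM8-22 agonist; peak minus trough fluorescence over baseline measured at the second addition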
MrgX1 ag: activates human MrgX1 receptor signaling | B-score at 10 µM | Q96LB2 | 0.44% of 310,000 active | MrgX1-HEK293 cells, Fluo-4 calcium fluorescence, agonist mode; hits give high values | AID 588627;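 active = calcium response B-score plate-corrected fluorescence ratio at least 3 library SD, with starting fluorescence B-score inside 5 SD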
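times = overnight plating, then 30 min 37 °C plus 30 min room-temperature dye loading | assay system = stable human MrgX1 HEK293 cell line | input = fifteen thousand cells per well | signal = kinetic calcium dye fluorescence, Fluo-4 NW | dosing = compound delivered in addition one of three | read-out = B-scored fluorescence response ratio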
RGS4 block: inhibitors of human RGS4; HEK293 M3R/RGS4 inducible, Fluo-4 calcium flux; hits give high values; triggered by carbachol at its EC20; B-score at 10 µM; 0.45% of 310,000 active;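 active = B-score, a plate-corrected calcium signal, over three deviations above library mean, with baseline fluorescence within five deviations of library mean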;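 note: RGS4 expression induced by doxycycline in cells with stable M3 receptor; B-score is computed from the integrated fluorescence ratio over baseline after carbachol; higher B-score means a larger calcium signal and so more RGS4 inhibition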
Target sequence (P49798 whole entry, looked up): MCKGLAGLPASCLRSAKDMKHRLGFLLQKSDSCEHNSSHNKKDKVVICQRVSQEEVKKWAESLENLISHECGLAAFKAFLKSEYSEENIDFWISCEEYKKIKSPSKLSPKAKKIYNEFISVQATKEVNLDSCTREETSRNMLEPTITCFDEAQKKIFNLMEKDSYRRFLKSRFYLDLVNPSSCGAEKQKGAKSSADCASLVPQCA
Active calls of the source: *; i = inactive; . = no result given. A selection: hits, their analogues and other compounds. The true share with any hit is near 3.5%.

SMILES	RGS4 pot	MrgX1 antagonist	MrgX1 allo act	MrgX1 ag	RGS4 block
O=C(c1cccs1)N1CCc2c([nH]c3ccccc23)C1c1ccccn1 (stereo unspecified)	i	i	i	i	i
C=CCOc1ccc(/C=C2\SC(=S)N(C(C(=O)O)c3ccccc3)C2=O)cc1 (stereo unspecified)	-9.26*	.	.	.	i
CCc1nn(C(C)C(=O)NCCc2ccccc2)c(=O)c2cc3occc3n12 (stereo unspecified)	i	i	i	i	i
CC1(C(=O)NNC(=S)NCc2ccco2)CC1(Cl)Cl (stereo unspecified)	i	-4.73*	i	i	i
Cc1ccc(C(=O)c2no[n+]([O-])c2C(=O)c2ccc(C)cc2)cc1	-8.82*	i	i	31.3*	i
CC1(CC(=O)N/N=C/c2cc([N+](=O)[O-])c(O)cc2O)OCCO1	i	i	i	i	i
CCCCCCc1cc2cc(C(N)=O)c(=N)oc2cc1O	-8.11*	i	i	i	i
CS(=O)(=O)c1ccc(NC(=O)CCN2C(=O)C3CC=CCC3C2=O)cc1 (stereo unspecified)	i	i	i	i	i
COc1ccc(Cn2c3ccc(OC)cc3c3nc4ccccc4nc32)cc1	i	i	i	i	i
CC1(C)CC(=O)c2c(O)cc(OCC(=O)N3CCN(c4ccc(F)cc4)CC3)cc2O1	i	i	i	i	i
CCOC(=O)C1=C(C)N=c2s/c(=C\c3ccc(OC(C)=O)cc3)c(=O)n2C1/C=C/c1ccccc1 (stereo unspecified)	-10.6*	i	i	i	i
CCN(CC)c1ccc(/C=C/c2ccc3ccc(OC)cc3[n+]2CC)cc1	-8.46*	-9.28*	i	i	i
COc1ccc(CCNC(=O)c2cc3c(=O)n4ccccc4nc3n(C3CCCCC3)c2=N)cc1OC	i	i	i	i	i
Cc1cccc(OCC(O)Cn2c(N3CCCCC3)nc3c2c(=O)n(C)c(=O)n3C)c1 (stereo unspecified)	i	i	7.24*	i	i
COc1cccc2c1OCC(C(=O)OCc1cccnc1)=C2	i	i	i	29.4*	i
NC1=NC(=O)C(CC(=O)c2ccc(Cl)cc2)S1 (stereo unspecified)	i	i	i	i	i
O=C(COC(=O)Cc1ccsc1)Nc1ccc(Cl)c(S(=O)(=O)N2CCOCC2)c1	i	i	i	i	i
COc1ccc(Sc2ccccc2CN(C)C)cc1OC	i	i	i	i	i
O=[N+]([O-])c1cc([N+](=O)[O-])c(N2CCOCC2)cc1NCc1ccccc1	i	-9.64*	i	i	i
Cc1ccnc(N/C=C(\C#N)c2nc(-c3cccc(Br)c3)cs2)c1	i	i	i	36*	i
O=C(O)C[C@H](O)C[C@H](O)/C=C/c1c(C2CC2)nc2ccccc2c1-c1ccc(F)cc1	-7.01*	.	.	.	i
CCn1c(C)c(C(C)=O)c(N2CCN(C(c3ccccc3)c3ccccc3)CC2)nc1=S	-7.38*	i	i	i	i
O=C(O)CSCC(=O)Nc1ccc(-c2nc3ccccc3s2)cc1	i	i	i	i	i
CN1[C@@H]2CC(OC(=O)[C@H](CO)c3ccccc3)C[C@H]1[C@@H]1O[C@@H]12 (stereo partly specified)	-7.13*	i	i	i	i
COc1ccc(C(=O)N/N=C(\C)CC(=O)Nc2cccc(C(F)(F)F)c2)cc1	i	i	i	i	i
CCOC(=O)C1CCN(C(=O)c2ccc3c(Cl)c4c(nc3c2)CCCC4)CC1	i	i	i	i	i
Cc1cccc(NC2=Nc3ccccc3N3C2=Nc2c(c(C)nn2-c2ccccc2)C3c2ccc(O)c(O)c2)c1 (stereo unspecified)	i	i	i	i	i
OC(C[n+]1ccccc1)c1ccccc1 (stereo unspecified)	i	i	i	i	i
CC(CCCN(C)C)C(Cc1ccccc1)c1ccccc1 (stereo unspecified)	-7.81*	i	i	i	i
COc1cccc(/C=N/n2c(-c3n[nH]c4c3CCC4)n[nH]c2=S)c1OC	-7.29*	i	i	i	i
